From the RNAGym collection of RNA variant scans (doi:10.1126/science.aae0568)
This sample holds only a part of the variants without activity.

B1: tRNA (parent)
chain: GUUCCGUUGGCGUAAUGGUAACGCGUCUCCCUCCUAAGGAGAAGACUGCGGGUUCGAGUCCCGUACGGAACG

Variants of: B1
Experiment: yeast fitness relative to wild type (ratio to wild type); higher = fitter; tRNA-Arg(CCU), competitive growth, 37 C, YPD
Procedure, shortened: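 Gene amplicons from the start population and from each of six end populations were read by 100-nucleotide paired-end sequencing. Those end populations came from pooled Saccharomyces cerevisiae strains carrying tRNA-Arg(CCU) gene variants at the native locus, competed in YPD at 37°C for 24 hours. Fitness relative to wild type was worked out from changes in genotype frequencies. Genotypes needed ≥ 100 starting reads, and estimates < 0.5 were set to 0.5.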

| Variant | yeast fitness |
| --- | --- |
| GUUCCGUGGGCGUAAUGGUAACGCGUCUCCCUCCUAAGGAGAAGACUGCGGGUUCGAGUCCUGAACCGAACG [U8G C62U U64A G67C] | 0.603 |
| GUUCCGUGGCCGGAAUGGUAACGCGUCUACCUCGUAAGGAGACGACUGCGGGUUCGAGUGCCGUACGGAACG [U8G G10C U13G C29A C34G A43C C60G] | ≤ 0.5 |
| GUUCCGUGGGCGUAAUGGUAACGCGACUCCCUCCUAAGGAGACGACUGCGGGUUCGAGUCCCGUACGGAACG [U8G U26A A43C] | 0.55 |
| GUUCCGUGGCCGUAAUGGAAAUGCGUCUCCCUCCUAAGGAGAAGACUGCGGGUUGGAGUCCCGUACGGAACG [U8G G10C U19A C22U C55G] | ≤ 0.5 |
| GUUCCGUGGGCGUAAUGGUAACGAGUCUCGCUCCUAAGGGGAAGACGGCGGGUUUGAGUCCCGUACGGAACG [U8G C24A C30G A40G U47G C55U] | 0.512 |
| GUUCCGUGGGCGUAAUGGUAACGAGUCUCGCUCCUAAGGGGAAGACGGCGGGUUUGAGUCCCGUAUGGACCG [U8G C24A C30G A40G U47G C55U C66U A70C] | ≤ 0.5 |
| GUUCCGUGGACGUAAUGGUAACGCGUCUCCCUCCUAAGGAGAAGACUGCGGGUUCGAGUCCCGUACGGAACG [U8G G10A] | ≤ 0.5 |
| GUUCCGUGGGCGUAAUGGUAACGCCUCUCCCUCCUAAGGACAAGACUGCGGGUUCGAGUCCCGUACGGAACG [U8G G25C G41C] | 0.644 |
| GUUCCGUGGGCGUAAUGGUAACGGGUCUCCCUCCUAAGGAAAAGACUGCGGGUUCGAGUCCCGUACGGUACG [U8G C24G G41A A69U] | ≤ 0.5 |
| GUUCCGUGGGCGUAAUGGUAACGCCUCUCCCUCCUAAGGAGAAGACUGCGGCUUCGAGUCCCGUACGGAACG [U8G G25C G52C] | ≤ 0.5 |
| GUUCCGUGGGCGUAAUGGUAACGGGUCUCCCUCCUAAGGAGAAGACUGCGGGUUCGAGAACCGUACGGAACG [U8G C24G U59A C60A] | ≤ 0.5 |
| GUUCCGUGGGCGUAAUGGUAACGCGUCUCCCUCCAAAGGAAAAGACUGCGGGUAUGAGUCCCGUACGGAACG [U8G U35A G41A U54A C55U] | ≤ 0.5 |
| GUUCCGUGGGCGUAAUGGUAACGCGUCUCCCUCCUAAGGAGAAGACUGCGGGUUCGAGUGCCGUACGGAACG [U8G C60G] | ≤ 0.5 |
| GUUCCGUGGGCGUAAUGGUAACGCGUCUCCCUCCUAAGGAGAAGACUACGGGUUCGAGUCCCGUACGGAACG [U8G G48A] | 0.531 |
| GUUCCGUGGGCGUAAUGGUAACGGGUCUCCCUCCUAAGGAAAAGACUGCGGGUUCGAGUCCCGUACGGAACG [U8G C24G G41A] | 0.553 |
| GUUCCGUGGGCGUAAUGGUAACGCGUUUCACUCCUAAGGAGACGACUGCGGGUUCGAGUCCCGUACGGAACG [U8G C27U C30A A43C] | ≤ 0.5 |
| GUUCCGUGGGCGUAAUGGUAACGCGUCACCCUCAUAAGGAGAAGACUGCGGGUUCGAGUCCCGUAAGGAACG [U8G U28A C34A C66A] | ≤ 0.5 |
| GUUCCGUGCGCGUAAUGGUAACGCGUCUCCCUCCUAAGGAGAAGACUGCGGGUGCGAGUCCCGUACGGAACG [U8G G9C U54G] | ≤ 0.5 |
| GUUCCGUGGGCGUAAUGGUAACGCGUCUACCUCCUAUGGAGAAGACUGAGGGUUCGAGUCCCGUACGGAACG [U8G C29A A37U C49A] | ≤ 0.5 |

| Variant | yeast fitness |
| --- | --- |
| GUUCCGUGGGCGUAAUGGUAACGGGUCUCCCUCCUAAGGAGAAGACUGCGGGUUAGAGUCCCGUUCGGAACG [U8G C24G C55A A65U] | ≤ 0.5 |
| GUUCCGUGCGCGUAAUGGUAACGCGUCUCCCUCCUAAGGAGAAGACUGCGGGUUCGAGUCCCGUACGAAACG [U8G G9C G68A] | ≤ 0.5 |
| GUUCCGUGGGCGUAAUGGUAACGCGUCUCCCCCCUAAGGAGAAGACUGCGGGUUCGAGUCCCGUAUGGAACG [U8G U32C C66U] | ≤ 0.5 |
| GUUCCGUGGGCGUAAUGGUAACGCGACUCCCUCCUAAGGGGACGACUGCGGGUUGGAGUACCGUACGGAACG [U8G U26A A40G A43C C55G C60A] | ≤ 0.5 |
| GUUCCGUGGGCGUAAUGGUAACGCGUCUCCCUCCAAAGGAGAAGACUGCGGGUUCGAGUCCCGUACGGAUCG [U8G U35A A70U] | ≤ 0.5 |
| GUUCCGUGGGCGUAAUGGUAAUGCGUCCCCCUCCUAAGGAGAAGACUGCGGGUUCGAGUCCAGUACGGAACG [U8G C22U U28C C62A] | ≤ 0.5 |
| GUUCCGUGGGCGUAAUGGUAACGCGUCUUCCUCCUAAGGAGAAGACUGCCGGUUCGAGACCCGUACGGAACG [U8G C29U G50C U59A] | ≤ 0.5 |
| GUUCCGUGGGCGUAAUGGUAACGCGUCUCCCUCUUAAGGAGAAGACUGCGGGUUCGAGUCCCGUAGGGAACG [U8G C34U C66G] | ≤ 0.5 |
| GUUCCGUGGGCGUAAUGGUAACGCGCCUCCCUCCUAAGGAGAAGACUGCGGGUUCGAGUUCCGUACGGAACG [U8G U26C C60U] | ≤ 0.5 |
| GUUCCGUGUGCGUAAUGGUAACGCGUCUCACUCCUAAGGAGAAGACUGCGGGUUCGAGUCACGUACGGAACG [U8G G9U C30A C61A] | 0.539 |
| GUUCCGUGGCCGUAAUGGUGACGCGUCUCCCUCCUAAGGAGAAGACUGCGGGUUUGAGUCCCGUACGGAACG [U8G G10C A20G C55U] | ≤ 0.5 |
| GUUCCGUGGGCGUAAUGGUAACGUGUCUCCCUCCUAAGGAGAAGACUGCGGGUUCGAGUCCCGUACGGAACG [U8G C24U] | 0.626 |
| GUUCCGUGGGCGCAAUGGUAACGCGUCUCCCUCCUCAGGAGAAGACUGCGGGCUCGAGUCCCGUACGGAACG [U8G U13C A36C U53C] | ≤ 0.5 |
| GUUCCGUGGGCGUAAUGGUAACGCGUCUGCCUCCUAAGGAGAAGACUGCGGGUUCGAGUCCCGUACGGAACG [U8G C29G] | 0.55 |
| GUUCCGUGGGCGUAAUGGUAACGCGUCUCCCUCCUAAAGAGAAGACUGCGGGUUCGAGUCCCGUACGUAACG [U8G G38A G68U] | ≤ 0.5 |
| GUUCCGUGGGCGUAAUGGUAACGAGUCUCGCUCCUAAGGGGAAGACUGCGGGUUCGAGUCCCGUACGGAACG [U8G C24A C30G A40G] | 0.559 |
| GUUCCGUGGGCGUAAUGGUAACGCGUCUCCCUCCUAAGGAGAAGAGUGCGGAUUCGAGUCCCGUACGGAACG [U8G C46G G52A] | ≤ 0.5 |
| GUUCCGUGGGUGUAAUGGUAACGCGUCUCCCUCCUAAGGAGAAGACUGCGGGUUCGAGUCCCGUACGGAACG [U8G C11U] | 0.646 |
